Measured values from ChEMBL document CHEMBL3272071, “Chemistry and biological activities of N,N-dimethylaminoethyl acrylate, a choline acetyltransferase inhibitor” (J Med Chem, 1976).
The source made the active and inactive calls. The rule behind the calls is not given here.

How the values were obtained:
[1] = biological target: T1, Choline O-acetyltransferase (Rattus norvegicus) (UniProt P32738); assay: Inhibition of Holtzman rat brain choline acetyltransferase using [1-14C-acetyl]-CoA as substrate at 1 mM incubated in un-buffered water for 24 hrs by liquid scintillation counting analysis
T1 sequence (whole entry): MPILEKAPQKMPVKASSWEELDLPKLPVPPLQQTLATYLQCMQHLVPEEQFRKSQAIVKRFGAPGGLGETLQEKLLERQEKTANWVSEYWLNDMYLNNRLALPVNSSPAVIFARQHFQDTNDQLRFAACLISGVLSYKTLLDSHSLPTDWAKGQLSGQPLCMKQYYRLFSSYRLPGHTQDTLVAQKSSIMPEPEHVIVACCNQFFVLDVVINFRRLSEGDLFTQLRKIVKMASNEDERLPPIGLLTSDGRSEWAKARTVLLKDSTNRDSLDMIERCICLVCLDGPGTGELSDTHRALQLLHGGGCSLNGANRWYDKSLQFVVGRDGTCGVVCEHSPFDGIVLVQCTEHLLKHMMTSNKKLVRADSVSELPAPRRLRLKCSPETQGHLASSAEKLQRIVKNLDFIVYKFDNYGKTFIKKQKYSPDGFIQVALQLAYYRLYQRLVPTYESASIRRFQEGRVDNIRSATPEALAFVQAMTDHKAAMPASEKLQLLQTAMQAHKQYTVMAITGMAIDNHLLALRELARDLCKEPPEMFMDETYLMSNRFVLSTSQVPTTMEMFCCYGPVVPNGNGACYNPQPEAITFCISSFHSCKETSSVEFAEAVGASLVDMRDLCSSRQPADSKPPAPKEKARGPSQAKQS
How it was run: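 Hydration product made by keeping compound in unbuffered water for 24 hr, then run at 1.0 mM in the standard rat brain ChAc radioassay: 20 min preincubation at 37°C, 0.065 mM [1-14C-acetyl]-CoA, 30 min, ion-exchange then scintillation counting.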

[2] = Stability in aqueous medium by NMR spectroscopy; type: physicochemical; settings: buffer
How it was run: (§1)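 NMR spectra taken in D2O every 3 min for 1 hr. pH stayed at 9.0 (±0.5) throughout.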

[3] = Stability in D2O assessed every 4 mins for 1 hr by NMR spectroscopy; type: physicochemical
[4] = Stability in D2O by NMR spectroscopy; type: physicochemical; how it was run: as §1
[5] = Stability in Me2SO-d6 by NMR spectroscopy; type: physicochemical
[6] = Stability in chloroform-d by NMR spectroscopy; type: physicochemical
[7] = biological target: T1, Choline O-acetyltransferase (Rattus norvegicus); assay: Inhibition of Holtzman rat brain choline acetyltransferase using [1-14C-acetyl]-CoA as substrate at 1 mM treated with buffered solution at pH 7.4 for 3 to 60 mins prior to enzyme addition followed by 20 mins incubation prior to substrate addition […] by liquid scintillation counting analysis
[8] = biological target: T2, Choline O-acetyltransferase (Rattus norvegicus, UniProt P32738); assay: Inhibition of Holtzman rat brain choline acetyltransferase using [1-14C-acetyl]-CoA as substrate incubated 20 mins prior to substrate addition measured after 30 mins by liquid scintillation counting analysis; settings: read-out: I50
T2 sequence (P32738 whole entry): T1 sequence (whole entry)
How it was run: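 ChAc extracted from Holtzman rat brain acetone powder in ice-cold pH 7.0 phosphate medium (NaCl, EDTA, cysteine, BSA), 9000 g supernatant. Extract preincubated with inhibitor 20 min at 37°C in pH 7.0 phosphate buffer with 150 mM NaCl, 0.05 mM neostigmine, 50 mM choline. Then [1-14C-acetyl]-CoA at 0.065 mM final, 30 min at 37°C. Acetylated product by sequential anion/cation exchange and scintillation counting.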

[9] = biological target: T1, Choline O-acetyltransferase (Rattus norvegicus); assay: Reversible inhibition of Holtzman rat brain choline acetyltransferase using [1-14C-acetyl]-CoA as substrate at 5 X 10^-4 M incubated 20 mins prior to substrate addition measured after 30 mins by liquid scintillation counting analysis
How it was run: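 Reversibility test at 5 × 10^-4 M inhibitor with enzyme varied from 10 to 30 mg acetone powder per ml. Rat brain extract preincubated 20 min at 37°C, then [14C]acetyl-CoA radioassay for 30 min with scintillation counting. Mean of three experiments ± SEM.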

[10] = biological target: T1, Choline O-acetyltransferase (Rattus norvegicus); assay: Uncompetitive inhibition of Holtzman rat brain choline acetyltransferase using choline as substrate at 1 mM incubated 20 mins prior to substrate addition measured after 30 mins by LB plot using liquid scintillation counting analysis
[11] = biological target: T1, Choline O-acetyltransferase (Rattus norvegicus); assay: Uncompetitive inhibition of Holtzman rat brain choline acetyltransferase using acetyl-CoA as substrate at 0.2 mM incubated 20 mins prior to substrate addition measured after 30 mins by LB plot using liquid scintillation counting analysis
[12] = Stability of the compound assessed as autohydrolysis at 5 X 10^-3 M at pH 7.4; type: physicochemical; settings: buffer, pH 7.4, 5000 µM
How it was run: (§2)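 Autohydrolysis run at 25°C for 20 min in barbital buffer (1.5 mM sodium barbital, 0.3 mM KH2PO4, 150 mM NaCl), pH adjusted to give 7.3-7.6. Compound at 5.0 mM final, no enzyme. pH change tracked against an acrylic acid titration standard curve. Mean ± SEM, three experiments.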

[13] = biological target: Acetylcholinesterase (Homo sapiens, UniProt P22303); assay: Stability of the compound assessed as acetylcholinesterase (unknown origin)-mediated hydrolysis at 5 X 10^-3 M; type: ADME; settings: 5000 µM
How it was run: (§3)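 Enzymatic hydrolysis at 5 mM compound in barbital buffer at 25°C for 20 min, pH 7.3-7.6. AChE at 0.083 U/ml or BuChE at 0.017 U/ml. Ester cleavage followed as pH change calibrated against acrylic acid. Mean ± SEM of three experiments.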

[14] = biological target: Cholinesterase (Homo sapiens, UniProt P06276); assay: Stability of the compound assessed as butyrylcholine esterase (unknown origin)-mediated hydrolysis at 5 X 10^-3 M; type: ADME; settings: 5000 µM; how it was run: as §3
[15] = system: Lithobates pipiens; assay: Inhibition of choline acetyltransferase in frog sciatic nerve-gastrocnemius muscle assessed as blockade of electrically stimulated muscle contraction after 3 hrs; type: tissue-based
How it was run: (§4)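 Rana pipiens sciatic nerve-gastrocnemius (20-25 g frogs) in frog Ringer, 25°C, 95% O2/5% CO2. Nerve stimulated at 7 V, 0.5 ms, 250 Hz for 0.1 s every 10 s. Isometric contractions recorded, with washout after 10^-3 M exposure. ED50 with 95% confidence limits by Litchfield-Wilcoxon, N=16.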

[16] = species on record: Cavia porcellus; assay: Inhibition of choline acetyltransferase in guinea pig ileum assessed as blockade of electrically stimulated muscle contraction after 3 hrs; type: tissue-based
How it was run: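 Guinea pig ileum on coaxial electrode in Tyrode solution, 37°C, 95% O2/5% CO2. Transmural stimulation: monophasic square pulses, 40 V supramaximal, 10 Hz, 0.5 ms, 1 s every 10 s. Contraction blockade gave ED50 with 95% confidence limits by Litchfield-Wilcoxon, N=20.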

[17] = system: Lithobates pipiens; assay: Inhibition of choline acetyltransferase in frog sciatic nerve-gastrocnemius muscle assessed as blockade of electrically stimulated muscle contraction at 10^-3 M incubated for 3 hrs followed by compound washout; type: tissue-based; how it was run: as §4
[18] = Dissociation constant, pKa of the compound; type: physicochemical
[19] = Half life of the compound auto-hydrolysis at 5 X 10^-3 M at pH 7.4; type: physicochemical; settings: buffer; how it was run: as §2
[20] = biological target: T2, Choline O-acetyltransferase; assay: Inhibition of Holtzman rat brain choline acetyltransferase using [1-14C-acetyl]-CoA as substrate at 1 mM incubated 20 mins prior to substrate addition measured after 30 mins by liquid scintillation counting analysis; settings: read-out: I50

Acetylcholinesterase, sequence (P22303 whole entry): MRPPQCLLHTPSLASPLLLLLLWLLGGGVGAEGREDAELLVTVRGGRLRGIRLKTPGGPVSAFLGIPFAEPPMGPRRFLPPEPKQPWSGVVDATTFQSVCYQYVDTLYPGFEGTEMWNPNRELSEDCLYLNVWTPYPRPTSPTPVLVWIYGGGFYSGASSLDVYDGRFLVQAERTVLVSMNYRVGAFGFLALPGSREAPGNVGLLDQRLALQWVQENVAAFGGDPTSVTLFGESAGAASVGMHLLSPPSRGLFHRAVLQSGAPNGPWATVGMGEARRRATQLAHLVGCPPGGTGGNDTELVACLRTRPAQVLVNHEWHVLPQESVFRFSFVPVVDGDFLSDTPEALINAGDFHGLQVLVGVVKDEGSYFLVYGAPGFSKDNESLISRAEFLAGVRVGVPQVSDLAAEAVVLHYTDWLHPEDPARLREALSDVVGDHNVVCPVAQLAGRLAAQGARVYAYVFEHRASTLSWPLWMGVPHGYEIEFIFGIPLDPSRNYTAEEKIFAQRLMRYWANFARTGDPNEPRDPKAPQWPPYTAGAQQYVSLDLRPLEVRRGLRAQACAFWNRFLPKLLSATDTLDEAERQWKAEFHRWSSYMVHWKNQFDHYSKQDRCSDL
Cholinesterase, sequence (P06276 whole entry): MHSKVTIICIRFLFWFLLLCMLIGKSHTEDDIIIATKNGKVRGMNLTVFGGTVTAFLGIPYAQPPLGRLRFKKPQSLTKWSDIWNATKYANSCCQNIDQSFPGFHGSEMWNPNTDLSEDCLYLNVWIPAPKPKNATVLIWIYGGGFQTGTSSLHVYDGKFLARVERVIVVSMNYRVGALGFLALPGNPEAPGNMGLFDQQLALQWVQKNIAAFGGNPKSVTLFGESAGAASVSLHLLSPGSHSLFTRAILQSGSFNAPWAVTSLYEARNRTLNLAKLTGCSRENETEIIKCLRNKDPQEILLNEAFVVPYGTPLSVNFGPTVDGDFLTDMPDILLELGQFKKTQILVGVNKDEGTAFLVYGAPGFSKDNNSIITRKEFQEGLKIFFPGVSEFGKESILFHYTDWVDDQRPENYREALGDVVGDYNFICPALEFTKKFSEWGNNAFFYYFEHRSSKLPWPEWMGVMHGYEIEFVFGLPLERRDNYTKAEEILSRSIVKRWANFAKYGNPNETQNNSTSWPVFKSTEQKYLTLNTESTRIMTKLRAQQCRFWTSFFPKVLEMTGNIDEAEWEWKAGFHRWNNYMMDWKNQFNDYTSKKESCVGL

Structure (SMILES) | inhibition [1] | Stability [2] | Stability [3] | Stability [4] | Stability [5] | Stability [6] | inhibition [7] | IC50 [8] [µM] | inhibition [9] | inhibition [10] | inhibition [11] | Drug degradation [12] [×10⁻⁸ mol/min] | Drug degradation [13] [×10⁻⁸ mol/min] | Drug degradation [14] [×10⁻⁸ mol/min] | ED50 [15] [×10⁻⁴ M] | ED50 [16] [×10⁻⁴ M] | inhibition [17] | pKa [18] | half-life at 5000 µM [19] [min] | IC50 [20] [µM]
C=CC(=O)OCCN(C)C | inactive | Unstable | Stable | Stable | Stable | Stable | Active | 502 | Active | Active | Active | 1.75 | 0.07 | 0.06 | 5.05 | 1.21 | Active | 8.6 | 1440 | 
C=CC(=O)O [ACRYLIC ACID] |  |  |  |  |  |  |  |  |  |  |  |  |  |  |  |  |  |  |  | < 200
CC(=O)OCC[N+](C)(C)C [ACETYLCHOLINE] |  |  |  |  |  |  |  |  |  |  |  | 1.75 | 1.46 | 6.57 |  |  |  |  |  | 
